Bioassay records from PubChem.
Compounds with a hit are over-represented: about 1.9% of the library has one in this group of screens.
Autophagy HCS: alters autophagy in cells; MEF GFP-LC3 puncta imaging; test concentration mostly 10 µM; calls only at 10 µM (by protocol); 190,000 compounds, 0.98% hits;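 active = percentage of spot-positive cells more than 3 SD above its plate mean, without a fluorescence outlier flag or 80% toxicity; inconclusive = no clear call, values can overlap the other calls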
Ins promoter up: MIN6 insulin promoter up-regulation. MIN6 insulin promoter-GFP reporter, high-content imaging; stronger effect = higher value. z-score at 5 µM. 190,000 compounds, 0.3% hits. AID 1625;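 active = z-score above 3 at 5 µM with at least 500 cells counted in the well; inconclusive = wells under 500 cells, flagged as cytotoxic or low count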
b-catenin transl: modulators of beta-catenin nuclear translocation | HeLa beta-catenin nuclear translocation, immunofluorescence imaging | nuclear translocation activity, % at 5 µM | 190,000 compounds, 0.3% hits;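 active = nuclear translocation activity above 50% at 5 µM, with a well cell count of 50 or more; inconclusive = wells under 50 cells across six images, flagged as toxic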;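 also: per-cell ratio of nuclear to cytoplasmic median beta-catenin stain intensity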
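Test system: human HeLa cells, endogenous beta-catenin. Times: 24 h compound exposure, 37°C. Measured by: beta-catenin immunofluorescence imaging with DAPI.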
MT stabilize HCS: microtubule stabilization, imaging screen; HeLa tubulin immunostaining HCS, 24 h; share of cells brighter than vehicle mean+2SD; % tubulin-high responders, % at 10 µM; 200,000 compounds, 0.83% hits;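 active = plate Z-score above 3 for both tubulin-high and condensed-nucleus cell shares, with cell loss under 80%, at 10 µM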;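 also: anti alpha tubulin signal scored within the nucleus-defined area of each cell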
A number is an active result; - = inactive; ? = inconclusive; . = not tested or not shown; + = active, no number.

SMILES	Autophagy HCS	Ins promoter up	b-catenin transl	MT stabilize HCS
COC(=O)c1c(C)oc2ccc(N(C(=O)c3ccncc3)S(=O)(=O)c3ccc(C)cc3C)cc12	-	-	-	14.1
CN1/C(=C\C=C(/C#N)C(=O)Nc2ccc(Cl)cc2)C(C)(C)c2ccccc21	+	.	-	-
CC[n+]1c(/C=C/c2c[nH]c3ccccc23)ccc2cc(C)ccc21	+	?	-	80
O=C(NN=C1CCCCCC1)c1ccc2c(c1)OCO2	-	.	-	-
CCOc1cc(CNc2ccc(N3CCCC3)cc2)cc(Cl)c1OC	-	-	-	-
COc1ccc(/C=N/NC(=O)c2cccc([N+](=O)[O-])c2)cc1OC(=O)c1ccc(C)cc1	-	-	-	-
Cc1ccnc(NC(c2cccnc2)c2ccc3cccnc3c2O)c1 (stereo not drawn)	-	-	-	-
CCOc1ccccc1C(=O)NC(C)c1ccc2c(c1)OCO2 (stereo not drawn)	-	.	-	42
CC(C)CN(CC(C)C)S(=O)(=O)N1CCC(C(=O)NCc2cccs2)CC1	-	-	-	-
O=C(NNC(=O)[C@@H]1CCCC[C@@H]1C(=O)O)Nc1ccccc1	-	-	-	-
Cc1ccc(-c2csc(NC(=S)NC(=O)/C=C/c3ccco3)n2)cc1	-	-	-	31.9
Cc1cccc(Nc2nnc(SCC(=O)N(C)C3CCS(=O)(=O)C3)s2)c1C (stereo not drawn)	-	-	-	-
COc1cc(C(=O)O)nc(OC)n1	-	-	-	-
C=CCOc1c(Cl)cc(CNc2ccc(C)c(Cl)c2)cc1OC	-	-	146	18
CCOc1cc(CNc2ccc(S(N)(=O)=O)cc2)cc(Cl)c1OC	-	-	-	-
O=C(COC(=O)c1cccc(NS(=O)(=O)c2ccc(F)c(F)c2)c1)NC(=O)NC1CCCC1	-	-	-	-
COc1ccc(-c2n(CC(=O)OC3CC(C)CCC3C(C)C)c3ccccc3[n+]2C)cc1 (stereo not drawn)	+	.	-	-
Nc1nn(-c2ccccc2)c(N)c1N=Nc1ccccc1	-	-	89.2	21.6
NS(=O)(=O)c1ccc(NC(=O)COC(=O)COc2ccc3ccccc3c2)cc1	-	-	-	-
COc1cccc(CNc2ccc(C)c(Cl)c2)c1	-	-	-	-
O=C1CN(C(=O)COc2ncnc3ccccc23)c2ccccc2N1	-	4.05	.	-
C=C(C)COc1ccc(-c2nc(N)ncc2Oc2ccc(OC)cc2)c(O)c1	-	-	-	-
CCOc1c2ccc(C(=O)NCc3ccc4c(c3)OCO4)cc2nn1CCOC	-	-	-	-
C=CCC(C)(NCc1ccccc1)c1ccco1 (stereo not drawn)	-	-	-	-
COc1ccc2oc(=Nc3cc(F)ccc3F)c(C(N)=O)cc2c1	+	-	.	-
SMILES	Autophagy HCS	Ins promoter up	b-catenin transl	MT stabilize HCS
Cc1cc(C(=O)N/N=C/c2ccc(C)o2)c2ccccc2n1	-	-	-	14.5
Cc1ccc(-c2csc(NC(=O)CSc3nc4ccccc4c(=O)n3CCCN(C)C)n2)cc1	+	-	-	-
Cc1ccc(Nc2c(N)c(=O)oc3ccccc23)cc1	+	.	-	29.7
CCOC(=O)c1c(-c2ccc(C)cc2)csc1NC(=O)/C(C#N)=C/c1ccc(O)c(OC)c1	+	.	-	-
CCOC(=O)c1c(C)[nH]c(C(=O)OCC(=O)Nc2cc(C)ccc2OC)c1C	+	-	-	-
Cc1ccc(CN2C(=O)c3ccccc3NC23CCN(Cc2ccccc2)CC3)cc1	+	-	-	-
CCN1CCN(C(c2ccccn2)c2c(NC(=O)c3ccccc3)sc(C)c2C)CC1 (stereo not drawn)	-	-	-	-
COc1ccc(NC(=O)c2cccnc2)c([N+](=O)[O-])c1	-	-	-	21.7
CCCCn1c(-c2nonc2N)nc2ccccc21	-	-	-	-
CCC1COC(c2cccn2Cc2ccccc2Cl)=N1 (stereo not drawn)	+	-	-	-
CCOC(=O)c1c(NC(=O)CN2CCCc3ccccc32)sc(C)c1CC	-	-	-	-
CCCC1=C(C(=O)OCC)C(/C=C/c2ccccc2)n2ncnc2N1 (stereo not drawn)	-	-	.	45
CSc1nc(N(C)NC(=O)c2ccc(F)cc2)c2ccccc2n1	-	-	-	33
Cc1csc(-c2cnn(-c3ccccc3)c2NC(=O)c2cccc(C(F)(F)F)c2)n1	-	-	-	-
Cc1ccc(C(=O)Nc2cccc(C(=O)O)c2)cc1S(=O)(=O)N1CCCCC1	-	-	-	-
O=C(CSc1nnc(-c2ccccc2F)n1C1CC1)Nc1cccnc1Cl	-	-	-	-
CCCNC(=O)CN1C(=O)NC(Cc2c[nH]c3ccccc23)C1=O (stereo not drawn)	-	-	-	-
CNC(=O)CSCc1c(F)cccc1Cl	-	.	-	-
CCOc1nc(NC(=O)NC(=O)c2ccccc2)nc(-c2ccccc2)n1	+	-	-	-
COC(=O)c1ccccc1NC(=O)CSc1nc(-c2ccco2)cc(C(F)(F)F)n1	-	-	-	13.9
CCOC(=O)c1c(C)[nH]c(C(=O)OCC(=O)Nc2cc(Cl)ccc2OC)c1C	-	-	-	-
Nc1nonc1C(=O)NCCNCc1cc(Br)ccc1OCc1ccc(F)cc1	+	?	-	-
O=C(Nc1nc2ccccc2[nH]1)c1cccs1	-	-	-	-
Clc1ccc(Cn2cccc2C2=NCCO2)cc1	-	-	-	-
COc1cc(/C=N/NC(=O)c2ccc(CN(C)S(=O)(=O)c3ccc(C)cc3)cc2)ccc1O	-	-	-	-
SMILES	Autophagy HCS	Ins promoter up	b-catenin transl	MT stabilize HCS
COC(=O)c1c(NC(=O)CC2SC(N)=NC2=O)sc2c1CCC(C(C)(C)C)C2 (stereo not drawn)	-	.	-	-
O=C(CCOc1ccccc1)Nc1ccc([N+](=O)[O-])cc1	-	-	-	-
O=C(Nc1ccc(N2CCN(c3ccc(O)cc3)CC2)cc1)Oc1ccccc1	-	-	-	18
O=C1CN(C(=O)c2cc3ccccc3o2)c2ccccc2N1	-	-	-	-
COc1cc([N+](=O)[O-])cc2sc(NC(=O)C(C)(C)C)nc12	-	-	-	-
O=C(/C=C/c1cccs1)Nc1nncs1	.	-	-	.
COc1ccc(OC)c(C2=NOC(C(=O)NCc3ccco3)C2)c1 (stereo not drawn)	-	-	.	21.1
COc1cc(/C=N/Nc2nc(Nc3ccccc3)nc(-n3nc(C)cc3C)n2)cc(OC)c1OC	+	.	-	-
CCC(=C(c1ccc(OC)cc1)c1ccc(OC)cc1)c1cn(CC(O)CN2CCN(C)CC2)c2ccccc12 (stereo not drawn)	+	-	-	-
COc1ccc(/C=C(\C#N)C(=O)OCC(=O)NC(=O)NCCC(C)C)cc1	-	.	-	-
COCCCN1CN(S(=O)(=O)c2ccc(Cl)cc2)c2nc3ccccc3nc21	-	-	-	-
CC(C)n1c(C(=O)OCC(=O)NCc2ccc3c(c2)OCO3)cc2sccc21	-	-	-	41.6
Nc1c(C(=O)Nc2ccc(S(=O)(=O)N3CCCC3)cc2)sc2nc3cc4c(cc3cc12)CCC4	+	-	-	27.8
CCOC(=O)/C(C#N)=C\c1ccc(O)c(OC)c1	-	-	-	-
O=C(CC1C(=O)NCCN1C(=O)Nc1ccc(Cl)cc1)Nc1ccc(F)cc1 (stereo not drawn)	+	-	-	-
COc1cccc(C2=CC(c3cccc(OC)c3OC)n3nnnc3N2)c1 (stereo not drawn)	-	-	-	23
Cc1csc(C(C)N(C)C(=O)CCc2nnc(CCc3ccccc3)o2)n1 (stereo not drawn)	-	-	-	-
